Assay results reported in ChEMBL document CHEMBL3616436, “Synthesis, cytotoxicity and antimicrobial activity of thiourea derivatives incorporating 3-(trifluoromethyl)phenyl moiety” (Eur J Med Chem, 2015).
Converted amounts (≈) assume the structure as drawn. The source made the active and inactive calls. The calls are words filed in the database; no cut-off is given here.

Key:
[1] = test system: Micrococcus luteus; test: Antimicrobial activity against Micrococcus luteus ATCC 10240 at 400 ug after 18 hrs by disc-diffusion method; format: functional; details: ATCC 10240, 18 h, read-out: IZ
In short: (§1)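 Disc diffusion on Mueller-Hinton II agar per CLSI; 9 mm paper discs loaded with 400 µg compound from DMSO solution, dried, placed on agar; growth inhibition zone diameter read after 18 h at 35°C.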

[2] = test system: Micrococcus luteus; test: Antimicrobial activity against Micrococcus luteus ATCC 9341 at 400 ug after 18 hrs by disc-diffusion method; format: functional; details: ATCC 9341, 18 h, read-out: IZ; in short: as §1
[3] = Antiviral activity against Bovine viral diarrhea virus 1-NADL ATCC VR-534 infected in MDBK cells assessed as protection against virus-induced cytopathogenicity after 3 to 4 days by MTT assay; format: functional, cell-based; details: Bovine viral diarrhea virus isolates and strains, ATCC VR-534, MDBK
In short: (§2)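 Cells seeded in 96-well plates (BHK 5x10^4, MDBK 3x10^4 cells/well), grown overnight to confluence, infected at m.o.i. 0.01 (BHK for Reo-1, MDBK for BVDV); serial compound dilutions in maintenance medium with 0.5% inactivated FBS added after 1 h; viability by MTT after 3–4 days at 37°C; EC50 for 50% protection by linear regression.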

[4] = test system: Vesicular stomatitis virus; test: Antiviral activity against Vesicular stomatitis virus ATCC VR 1540 infected in African green monkey Vero 76 cells assessed as reduction of virus-plaque formation after 2 days by crystal violet staining; format: functional, organism-based; details: ATCC VR 1540, Vero, 48 h
[5] = test system: Human alphaherpesvirus 1; test: Antiviral activity against Human herpesvirus 1 KOS ATCC VR-1493 infected in African green monkey Vero 76 cells assessed as reduction of virus-plaque formation after 3 days by crystal violet staining; format: functional, organism-based; details: Human alphaherpesvirus 1, KOS ATCC VR1493, Vero, 72 h
In short: (§3)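 Plaque reduction: Vero-76 at 2x10^5 cells/well grown to confluent monolayers, infected 2 h at 50–100 PFU/well; after removing unadsorbed virus, overlay of D-MEM, 1% inactivated FBS, 0.75% methylcellulose with or without serial compound dilutions; 3 days at 37°C, fixed and stained with crystal violet in 50% ethanol, plaques counted; EC50 by linear regression.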

[6] = test system: Staphylococcus epidermidis; test: Antimicrobial activity against Staphylococcus epidermidis ATCC 12228 at 400 ug after 18 hrs by disc-diffusion method; format: functional; details: ATCC 12228, 18 h, read-out: IZ; in short: as §1
[7] = test system: Staphylococcus aureus; test: Antimicrobial activity against Staphylococcus aureus ATCC 29213 at 400 ug after 18 hrs by disc-diffusion method; format: functional; details: ATCC 29213, 18 h, read-out: IZ; in short: as §1
[8] = test system: Proteus vulgaris; test: Antimicrobial activity against Proteus vulgaris NCTC 4635 at 400 ug after 18 hrs by disc-diffusion method; format: functional; in short: as §1
[9] = test system: Staphylococcus epidermidis; test: Antimicrobial activity against Staphylococcus epidermidis ATCC 35984 at 400 ug after 18 hrs by disc-diffusion method; format: functional; details: ATCC 35984, 18 h, read-out: IZ; in short: as §1
[10] = test system: Yellow fever virus; test: Antiviral activity against Yellow fever virus 17D infected in BHK cells assessed as protection against virus-induced cytopathogenicity after 3 to 4 days by MTT assay; format: functional, cell-based
[11] = test system: Vaccinia virus; test: Antiviral activity against Human Vaccinia virus ATCC VR-1549 infected in African green monkey Vero 76 cells assessed as reduction of virus-plaque formation after 3 days by crystal violet staining; format: functional, organism-based; details: Orthopoxvirus vaccinia, ATCC VR-1549, Vero, 72 h
[12] = Cytotoxicity against BHK cells assessed as cell viability after 48 to 96 hrs by MTT assay; format: cell-based, Mesocricetus auratus; details: hamster
[13] = test system: Human immunodeficiency virus 1; test: Antiviral activity against HIV1 3B infected in human MT4 cells assessed as protection against virus-induced cytopathogenicity by MTT assay; format: functional, organism-based; details: Human immunodeficiency virus 1, 3B
[14] = test system: Mycobacterium tuberculosis; test: Antimycobacterial activity against drug-sensitive Mycobacterium tuberculosis Spec. 192; format: functional
In short: (§4)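 Classical test-tube successive-dilution method in Youmans' modification of Proskauer and Beck liquid medium with 10% bovine serum. Inoculum came from 14-day cultures. DMSO stock was 10 mg/mL, diluted geometrically in medium. Tubes were incubated at 37 °C. Concentrations tested were 3.1, 6.2, 12.5, 25, 50 and 100 µg/ml. MIC is the minimum concentration inhibiting growth relative to compound-free tubes.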

[15] = Cytotoxicity against bovine MDBK cells assessed as cell viability after 48 to 96 hrs by MTT assay; format: cell-based, Bos taurus; details: cattle
[16] = test system: Poliovirus 1; test: Antiviral activity against Poliovirus type 1 ATCC VR-1562 infected in African green monkey Vero 76 cells assessed as reduction of virus-plaque formation after 2 days by crystal violet staining; format: functional, organism-based; details: Enterovirus C, ATCC VR-1562, Vero, 48 h
[17] = test system: Staphylococcus aureus; test: Antimicrobial activity against Staphylococcus aureus ATCC 25923 after 18 hrs by twofold serial microdilution method; format: functional; details: ATCC 25923, 18 h
[18] = test system: Staphylococcus epidermidis; test: Antimicrobial activity against Staphylococcus epidermidis ATCC 12228 after 18 hrs by twofold serial microdilution method; format: functional; details: ATCC 12228, 18 h
[19] = test system: Staphylococcus epidermidis; test: Antimicrobial activity against Staphylococcus epidermidis ATCC 35984 after 18 hrs by twofold serial microdilution method; format: functional; details: ATCC 35984, 18 h
[20] = test system: Staphylococcus aureus; test: Antimicrobial activity against Staphylococcus aureus ATCC 6538 at 400 ug after 18 hrs by disc-diffusion method; format: functional; details: ATCC 6538, 18 h, read-out: IZ; in short: as §1
[21] = test system: Enterococcus hirae; test: Antimicrobial activity against Enterococcus hirae ATCC 10541 at 400 ug after 18 hrs by disc-diffusion method; format: functional; details: ATCC 10541, 18 h, read-out: IZ; in short: as §1
[22] = test system: Coxsackievirus B5; test: Antiviral activity against Human coxsackievirus B5 ATCC VR-29 infected in African green monkey Vero 76 cells assessed as reduction of virus-plaque formation after 3 days by crystal violet staining; format: functional, organism-based; details: Enterovirus B, ATCC VR-29, Vero, 72 h; in short: as §3
[23] = test system: Staphylococcus aureus; test: Antimicrobial activity against Staphylococcus aureus ATCC 6538 after 18 hrs by twofold serial microdilution method; format: functional; details: ATCC 6538, 18 h
[24] = test system: Mycobacterium tuberculosis; test: Antimycobacterial activity against Mycobacterium tuberculosis H37Rv ATCC 25618; format: functional; in short: as §4
[25] = test system: Staphylococcus aureus; test: Antimicrobial activity against Staphylococcus aureus ATCC 29213 after 18 hrs by twofold serial microdilution method; format: functional; details: ATCC 29213, 18 h
[26] = test system: Staphylococcus aureus; test: Antimicrobial activity against Staphylococcus aureus NCTC 4163 after 18 hrs by twofold serial microdilution method; format: functional; details: NCTC 4163, 18 h
[27] = Cytotoxicity against human MT4 cells; format: cell-based
[28] = test system: Enterococcus faecalis; test: Antimicrobial activity against Enterococcus faecalis ATCC 29212 at 400 ug after 18 hrs by disc-diffusion method; format: functional; details: ATCC 29212, 18 h, read-out: IZ; in short: as §1
[29] = test system: Bacillus cereus; test: Antimicrobial activity against Bacillus cereus ATCC 11778 at 400 ug after 18 hrs by disc-diffusion method; format: functional; details: ATCC 11778, 18 h, read-out: IZ; in short: as §1
[30] = test system: Staphylococcus aureus; test: Antimicrobial activity against Staphylococcus aureus ATCC 25923 at 400 ug after 18 hrs by disc-diffusion method; format: functional; details: ATCC 25923, 18 h, read-out: IZ; in short: as §1
[31] = test system: Staphylococcus aureus; test: Antimicrobial activity against Staphylococcus aureus NCTC 4163 at 400 ug after 18 hrs by disc-diffusion method; format: functional; details: NCTC 4163, 18 h, read-out: IZ; in short: as §1
[32] = test system: Mammalian orthoreovirus 1; test: Antiviral activity against Reovirus type-1 ATCC VR-214 infected in BHK cells assessed as protection against virus-induced cytopathogenicity after 3 to 4 days by MTT assay; format: functional, cell-based; details: Mammalian orthoreovirus 1, ATCC VR-214, BHK; in short: as §2
[33] = test system: Bacillus subtilis; test: Antimicrobial activity against Bacillus subtilis ATCC 6633 at 400 ug after 18 hrs by disc-diffusion method; format: functional; details: ATCC 6633, 18 h, read-out: IZ; in short: as §1
[34] = Cytotoxicity against African green monkey Vero 76 cells assessed as cell viability after 48 to 96 hrs by crystal violet staining; format: cell-based; details: chlorocebus sabaeus

Row | Structure (SMILES) | zone of inhibition at 400 µg/disc [1] | zone of inhibition at 400 µg/disc [2] | EC50 [3] | EC50 [4] | EC50 [5] | zone of inhibition at 400 µg/disc [6] | zone of inhibition at 400 µg/disc [7] | zone of inhibition at 400 µg/disc [9] | EC50 [10] | EC50 [11] | CC50 [12] | EC50 [13] | MIC [14] | CC50 [15] | EC50 [16] | MIC [17] | MIC [18] | MIC [19] | zone of inhibition at 400 µg/disc [20] | zone of inhibition at 400 µg/disc [21] | further results
1 | FC(F)(F)c1cccc(NC(=S)Nc2ccccc2)c1 | 22 mm | 24 mm | > 49 µM | > 39 µM | > 39 µM | 23 mm | 23 mm | 23 mm | > 41 µM | > 39 µM | 41 µM | > 39 µM | 50 µg/mL (≈ 169 µM) | 49 µM | > 39 µM | 16 µg/mL (≈ 54 µM) | 32 µg/mL (≈ 108 µM) | 16 µg/mL (≈ 54 µM) | 21 mm | 25 mm | zone of inhibition at 400 µg/disc ([8]; NCTC 4635, 18 h, read-out: IZ): 11 mm; EC50 [22]: > 39 µM; MIC [23]: 16 µg/mL (≈ 54 µM); MIC [24]: 50 µg/mL (≈ 169 µM); MIC [25]: 16 µg/mL (≈ 54 µM); MIC [26]: 16 µg/mL (≈ 54 µM); CC50 [27]: 39 µM; zone of inhibition at 400 µg/disc [28]: 15 mm; zone of inhibition at 400 µg/disc [29]: 22 mm; zone of inhibition at 400 µg/disc [30]: 23 mm; zone of inhibition at 400 µg/disc [31]: 24 mm; EC50 [32]: > 41 µM; zone of inhibition at 400 µg/disc [33]: 21 mm; CC50 [34]: 39 µM
2 | COC(=O)c1ccccc1NC(=S)Nc1cccc(C(F)(F)F)c1 | 24 mm | 25 mm | > 100 µM | > 100 µM | > 100 µM | 26 mm | 23 mm | 24 mm | > 100 µM | > 100 µM | > 100 µM | > 100 µM | > 100 µg/mL | > 100 µM | > 100 µM | 32 µg/mL (≈ 90.3 µM) | 64 µg/mL (≈ 181 µM) | 64 µg/mL (≈ 181 µM) | 25 mm | 11 mm | inhibition zone (IZ) [8]: inactive; EC50 [22]: > 100 µM; MIC [23]: 32 µg/mL (≈ 90.3 µM); MIC [24]: > 100 µg/mL; MIC [25]: 32 µg/mL (≈ 90.3 µM); MIC [26]: 32 µg/mL (≈ 90.3 µM); CC50 [27]: > 100 µM; zone of inhibition at 400 µg/disc [28]: 14 mm; zone of inhibition at 400 µg/disc [29]: 19 mm; zone of inhibition at 400 µg/disc [30]: 24 mm; zone of inhibition at 400 µg/disc [31]: 25 mm; EC50 [32]: > 100 µM; zone of inhibition at 400 µg/disc [33]: 20 mm; CC50 [34]: > 100 µM
